Here are results for 21 molecules from ChEMBL document CHEMBL3593155, “Synthesis and evaluation of N-analogs of 1,2-diarylethane as Helicobacter pylori urease inhibitors” (Bioorg Med Chem, 2015).

Assay [1] addresses T1, Urease subunit alpha/Urease subunit beta (Helicobacter pylori (strain ATCC 700392 / 26695) (Campylobacterpylori), UniProt P69996). In words: Inhibition of urease isolated from Helicobacter pylori ATCC 43504 assessed as ammonia production incubated for 1.5 hrs prior to testing by indophenol method. The procedure, abridged: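 Washed cells were sonicated in water with protease inhibitors, and the supernatant was desalted on Sephadex G-25. This crude urease, mixed with an equal volume of glycerol, was pre-incubated with test compound for 1.5 h at room temperature.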

The target of assay [2] is T1, Urease subunit alpha/Urease subunit beta. In words: Inhibition of urease in Helicobacter pylori ATCC 43504 assessed as ammonia production incubated for 1.5 hrs prior to testing by indophenol method. An outline of the steps: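 Washed cells were sonicated 60 s in water with protease inhibitors. The supernatant was desalted on Sephadex G-25 and stored with equal-volume glycerol at 4 °C. Enzyme was preincubated with compound 1.5 h at room temperature.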

For assay [3], the target named is T2, Urease subunit alpha/Urease subunit beta (Helicobacter pylori (strain ATCC 700392 / 26695) (Campylobacterpylori)) (UniProt P69996+P14916). Nature of the assay: Potency index, ratio of AHA IC50 to compound IC50 for urease in Helicobacter pylori ATCC 43504.
Assay [4] deals with T2, Urease subunit alpha/Urease subunit beta (Helicobacter pylori (strain ATCC 700392 / 26695) (Campylobacterpylori)). Nature of the assay: Potency index, ratio of AHA IC50 to compound IC50 for urease isolated from Helicobacter pylori ATCC 4350. As to conditions: Helicobacter pylori ATCC 43504.

pIC50: −log10 of the molar value.

T1 sequence (P69996 whole entry): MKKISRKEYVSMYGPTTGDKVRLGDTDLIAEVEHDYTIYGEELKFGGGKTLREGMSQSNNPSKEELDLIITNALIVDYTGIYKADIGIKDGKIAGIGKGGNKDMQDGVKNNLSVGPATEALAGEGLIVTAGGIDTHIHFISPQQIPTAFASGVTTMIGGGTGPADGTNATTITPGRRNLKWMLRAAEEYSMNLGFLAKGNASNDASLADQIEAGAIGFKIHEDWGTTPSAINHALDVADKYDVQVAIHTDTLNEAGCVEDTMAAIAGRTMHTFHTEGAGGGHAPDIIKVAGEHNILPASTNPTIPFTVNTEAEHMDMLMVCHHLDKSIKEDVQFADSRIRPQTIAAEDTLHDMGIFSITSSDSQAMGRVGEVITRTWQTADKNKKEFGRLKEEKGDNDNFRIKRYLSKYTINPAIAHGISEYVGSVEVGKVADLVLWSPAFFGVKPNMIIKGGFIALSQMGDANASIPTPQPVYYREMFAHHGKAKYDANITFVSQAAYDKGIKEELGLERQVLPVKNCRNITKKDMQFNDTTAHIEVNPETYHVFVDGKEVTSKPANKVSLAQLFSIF
T1 sequence (P14916 whole entry, further chain): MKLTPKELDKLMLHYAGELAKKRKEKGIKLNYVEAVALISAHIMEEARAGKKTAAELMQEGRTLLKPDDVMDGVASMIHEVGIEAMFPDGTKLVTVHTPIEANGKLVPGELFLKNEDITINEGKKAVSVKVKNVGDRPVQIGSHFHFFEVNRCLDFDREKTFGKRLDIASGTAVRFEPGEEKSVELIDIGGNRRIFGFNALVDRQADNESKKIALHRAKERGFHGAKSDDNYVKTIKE
T2 sequence (P14916 whole entry, looked up): as the sequence (P14916 whole entry, further chain) above
T2 sequence (P69996 whole entry, looked up): as the sequence (P69996 whole entry) above

As for `COc1ccc(NCc2ccc(Cl)cc2)cc1`, the negative-log IC50 (pIC50) (as a rule, −log10 of the IC50, conventionally taken in molar units) in assay [1] was under 3.30. In the case of `O=[N+]([O-])c1ccccc1NCc1ccc(O)c(O)c1`, the pIC50 in assay [1] was 4.35. On to `O=[N+]([O-])c1ccc(NCc2ccc(Cl)cc2)cc1`, for which the pIC50 is 4.08 in assay [2] and 4.71 in assay [1]. For `CN(C)c1ccc(CNc2cccc([N+](=O)[O-])c2)cc1` the same measures were 4.14 and 4.77.

With `COc1ccc(CNc2cccc([N+](=O)[O-])c2)cc1OC`, the pIC50 in assay [1] is 4.30. For `COc1ccc(NCc2cccc([N+](=O)[O-])c2)cc1`, the pIC50 in assay [1] was 3.50. Same read-out and setting: to `O=[N+]([O-])c1cccc(CNc2cccc([N+](=O)[O-])c2)c1` belongs 4.07.

Turning to `O=[N+]([O-])c1ccccc1CNc1ccc(Cl)cc1`, the negative-log IC50 (pIC50) in assay [1] is 3.62. Take `O=[N+]([O-])c1ccc(CNc2cccc(Cl)c2)cc1`: the pIC50 in assay [1] is 3.63. For the molecule `CN(C)c1ccc(CNc2ccc(Cl)cc2)cc1`, the pIC50 in assay [1] was under 3.30. Consider `O=[N+]([O-])c1ccc(NCc2ccc(O)cc2)cc1`, for which the figures for the pIC50 in assay [2] and in assay [1] were 4.55 and 5.08, respectively. On to `COc1ccc(NCc2ccc(N(C)C)cc2)cc1`, for which the pIC50 in assay [1] was under 3.30. Same read-out and setting: to `O=[N+]([O-])c1cccc(CNc2cccc(Cl)c2)c1` belongs 3.39. Take `O=[N+]([O-])c1cccc(NCc2ccc(O)c(O)c2)c1`: the pIC50 in assay [2] was 5.02; in assay [1], 5.63. For `CC(=O)NO` [ACETOHYDROXAMIC ACID] the same measures were 3.98 and 4.74. As to `O=[N+]([O-])c1ccc(CNc2cccc([N+](=O)[O-])c2)cc1`, the negative-log IC50 (pIC50) in assay [1] is 4.19.

`Clc1ccc(NCc2ccc3c(c2)OCO3)cc1`: the negative logarithm of the IC50 (pIC50) in assay [1] was under 3.30. Turning to `O=[N+]([O-])c1ccc(NCc2ccc(O)c(O)c2)cc1`, the Ratio IC50 in assay [3] was 54; in assay [4], 29. Further, the figures for the negative logarithm of the IC50 (pIC50) in assay [2] and in assay [1] were 5.72 and 6.21, respectively. Turning to `COc1ccc(CNc2ccc(Cl)cc2)cc1OC`, the pIC50 in assay [1] was under 3.30.

Turning to `O=[N+]([O-])c1ccc(CNc2ccc([N+](=O)[O-])cc2)cc1`, the pIC50 in assay [2] was 3.90; in assay [1] it was 4.58. On to `O=[N+]([O-])c1cccc(NCc2ccc(Cl)cc2)c1`, for which, in assay [1], the negative logarithm of the IC50 (pIC50) was 4.24.
